According to paper PMC4467237 (Clinical Pharmacology in Drug Development, 2014):
“Also recorded” adds a separate entry of the source. Where two headings read alike, the source gives them in different places. Marks after values point to notes of the source that are not given here.

Tests used:
[1] = cited from earlier work
[2] = assay type: in vivo, human; conditions: for AUC(0-t) / AUC(0-inf) / Tmax / half-life: human, plasma, oral
[3] = Safety assessments; assay type: in vivo, human
Method in brief: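 Healthy adults in a randomized two-sequence crossover with a 14-day washout. Each period gave an oral 400 mg interacting drug or placebo once daily for 18 days, plus a single oral 5 mg test compound on day 5 after a 10-h fast. AEs checked daily, graded mild/moderate/severe and for causality, coded in MedDRA v14.0. Vital signs taken before PK draws. Labs, 12-lead ECG and physical exam at baseline, predose and discharge. Summarized descriptively in dosed subjects with ≥1 postdose assessment.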

[4] = human; cited from earlier work
[5] = system: CYP3A4; conditions: lenvatinib 0.1–10 µg/mL, human liver microsomes and human recombinant CYPs; ref Eisai data on file; cited from earlier work
[6] = single agent, Phase I and II studies; cited from earlier work
[7] = healthy volunteers, cited from earlier work
[8] = 5 mg lenvatinib + ketoconazole 400 mg/day [B], n = 16
[9] = 5 mg lenvatinib + placebo [A], n = 16
[10] = 5 mg, arithmetic mean (SD), 5 mg lenvatinib + placebo [A], n = 16
[11] = 5 mg, geometric mean (%CV), 5 mg lenvatinib + placebo [A], n = 16
[12] = arithmetic mean (SD), 5 mg lenvatinib + ketoconazole 400 mg/day [B], n = 16
[13] = geometric mean (%CV), 5 mg lenvatinib + ketoconazole 400 mg/day [B], n = 16

In the case of Cc1cn(-c2cc(NC(=O)c3ccc(C)c(Nc4nccc(-c5cccnc5)n4)c3)cc(C(F)(F)F)c2)cn1 [nilotinib], the “Increase in AUC with ketoconazole coadministration” value ([1]; nilotinib) is listed as “more than 200%” and the “Increase in Cmax with ketoconazole coadministration” value ([1]; nilotinib) is listed as 84%.

In the case of Cc1ccc(NC(=O)c2ccc(CN3CCN(C)CC3)cc2)cc1Nc1nccc(-c2cccnc2)n1 [imatinib], the “Increase in AUC with ketoconazole coadministration” value ([1]; imatinib) is listed as 40%.

In the case of COc1cc2nccc(Oc3ccc(NC(=O)NC4CC4)c(Cl)c3)c2cc1C(N)=O [Lenvatinib], the “CL/F, arithmetic mean (SD)” value [2, 8] is reported as 7.70 (1.49) L/h, the “tlag, arithmetic mean (SD)” value [2, 8] is reported as 0.06 (0.17) ^e h and the “CL/F, arithmetic mean (SD)” value [2, 9] is reported as 8.78 (1.40) L/h. The “tlag, arithmetic mean (SD)” value [2, 9] was 0.16 (0.24) ^b h, the “Increase in Cmax with ketoconazole versus placebo” value ([2]; 5 mg lenvatinib, ketoconazole 400 mg/day) was 19% and the “Percent extrapolation of AUC0–∞” value ([2]; across all subjects) was < 4%. The “Median time at which Cmax was achieved” value ([2]; both treatment conditions (placebo or ketoconazole)) was 3 h, the AUC(0-t) [2, 10] was 571 ng·h/mL and the AUC(0-t) [2, 11] was 564 ng·h/mL. It also gave an AUC(0-inf) [2, 10] of 584 ng·h/mL, an AUC(0-inf) [2, 11] of 577 ng·h/mL and a Tmax ([2]; 5 mg, tmax median (range), 5 mg lenvatinib + placebo [A]) of 3 h. For the same molecule, the Tmax ([2]; 5 mg, tmax, arithmetic mean (SD), 5 mg lenvatinib + placebo [A], n = 16) was 3.13 h, the half-life ([2]; 5 mg, t½ median (range), 5 mg lenvatinib + placebo [A]) was 29 h and the AUC(0-t) [2, 12] was 661 ng·h/mL. For the same molecule, the AUC(0-t) [2, 13] was 647 ng·h/mL, the AUC(0-inf) [2, 12] was 676 ng·h/mL and the AUC(0-inf) [2, 13] was 662 ng·h/mL. The Tmax ([2]; tmax median (range), 5 mg lenvatinib + ketoconazole [B]) was 3 h, the Tmax ([2]; tmax, arithmetic mean (SD), 5 mg lenvatinib + ketoconazole 400 mg/day [B], n = 16) was 2.56 h and the half-life ([2]; t½ median (range), 5 mg lenvatinib + ketoconazole [B]) was 29.2 h. The half-life ([2]; t½, arithmetic mean (SD), 5 mg lenvatinib + ketoconazole 400 mg/day [B], n = 16) was 28.3 h, the “Decrease in apparent mean clearance in the ketoconazole treatment group” value ([2]; versus placebo) was ~12% and the “Difference in tmax, t½ or tlag between the two treatments” value ([2]; visual assessment, ketoconazole versus placebo) was “No changes; also recorded: no difference”. The “Subjects reporting treatment-emergent AEs” value ([3]; following ketoconazole with lenvatinib, 18 subjects) was 44%, the “Subjects reporting treatment-emergent AEs” value ([3]; following placebo with lenvatinib, 17 subjects) was 59% and the ECG results ([3]; overall, both treatments) was “either normal or considered not clinically significant”. The “Serious TEAEs” value ([3]; overall, both treatments) was “No serious TEAEs were reported”, the “Subjects with treatment-related TEAEs” value ([3]; overall, both treatments) was 22% and the “Subjects reporting treatment-emergent AEs” value ([3]; overall, both treatments, N = 18) was 72%. For the same molecule, the Hypertension ([3]; single-dose lenvatinib 5 mg alone or with ketoconazole, healthy subjects) was “not observed”, the “Renal clearance as contributor to oral clearance” value [4] was 1–2% and the “Terminal exponential half-life (t½,z)” value [4] was ~28 h. For the same molecule, the “Share of CYP3A4 in the CYP-mediated metabolism of lenvatinib” value [5] was > 80%, the Maximum tolerated dose [6] was 25 mg/day and the Median tmax ([7]; range 1–4 hours) was 2 h. For the same molecule, the “Mean t½” value ([7]; range 11–57 hours) was 27.6 h, the “AUC0–∞” value [7] was 1409 ng·h/mL and the “Mean Cmax” value [7] was 144.5 ng/mL.
